≈ marks a conversion by molar mass, not a printed value.
Columns and labels:
HeLa = assay: In vitro concentration required to inhibit the growth of HeLa S3 cells by 50%; assay type: functional, cell-based; settings: Homo sapiens
In short: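 HeLa S3 cells (5 × 10⁴) seeded in Eagle's MEM with 10% FBS and 0.06 mg/mL kanamycin; graded drug concentrations, diluted in growth medium, added 24 h after seeding. Incubated 72 h at 37 °C, humidified 5% CO₂. Monolayers then washed, detached with 0.05% trypsin/0.02% EDTA and counted electronically; IC50 taken as concentration giving 50% growth inhibition.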

[1] = Ratio of the ILS tested compound/quinocarcin was determined in CD2F1 mice on days 1-5.; assay type: functional, Mus musculus
In short: (§1)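 CD2F1 mice (5 per group) received 10^6 P388 cells ip. Drug was given ip on day 1 or on days 1–5. ILS was taken as (T/C − 1) × 100 from median survival times, and each compound's ILS was divided by the ILS of quinocarcin.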

[2] = Antitumor activity in vivo in CD2F1 mice measured in terms of percent increase in lifespan calculated at a dose of 6.25 mg/kg intraperitoneally on day one.; assay type: functional; settings: Mus musculus, ip, route intraperitoneal
In short: (§2)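 P388 lymphocytic leukemia cells (1×10^6) were implanted ip into CD2F1 mice (about 22 g), five mice per group. Drug was given ip from the day after implantation, either once (day 1) or daily on days 1–5. ILS = (T/C − 1) × 100, where T and C are the median survival times of treated and control mice.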

[3] = Ratio of the ILS tested compound/quinocarcin was determined for day one in CD2F1 mice.; assay type: functional, Mus musculus; in short: as §1
[4] = Antitumor activity in vivo in CD2F1 mice measured in terms of percent increase in lifespan calculated at a dose of 6.25 mg/kg intraperitoneally on days 1-5.; assay type: functional; settings: Mus musculus, ip, route intraperitoneal; in short: as §2
CCRF S-180 [5] = assay: Ratio of ILS tested compound/quinocarcin against murine sarcoma S-180 tumor cell line implanted subcutaneously in mice and the compound administered intravenously at a dose of 12.5 mg/kg on days 1-5.; assay type: functional, Mus musculus; settings: route intravenous
[6] = Antitumor activity in vivo in CD2F1 mice measured in terms of percent increase in lifespan calculated at a dose of 25 mg/kg intraperitoneally on day one.; assay type: functional; settings: Mus musculus, ip, route intraperitoneal; in short: as §2
[7] = Antitumor activity in vivo in CD2F1 mice measured in terms of percent increase in lifespan calculated at a dose of 12.5 mg/kg intraperitoneally on day one.; assay type: functional; settings: Mus musculus, ip, route intraperitoneal; in short: as §2
[8] = Antitumor activity in vivo in CD2F1 mice measured in terms of percent increase in lifespan calculated at a dose of 3.13 mg/kg intraperitoneally on days 1-5.; assay type: functional; settings: Mus musculus, ip, route intraperitoneal; in short: as §2
LC-06 cell line = assay: Ratio of ILS tested compound/quinocarcin against LC-06 cell lines implanted subcutaneously in mice and the compound administered intravenously at a dose of 5.59 mg/kg on days 1-5.; assay type: functional, Homo sapiens; settings: route intravenous
St-4 [9] = assay: Ratio of ILS tested compound/quinocarcin against St-4 tumor cell line implanted subcutaneously in mice and the compound administered intravenously at a dose of 13.8 mg/kg on days 1-5.; assay type: functional, Homo sapiens; settings: route intravenous
St-4 [10] = assay: Ratio of ILS tested compound/quinocarcin against St-4 tumor cell line implanted subcutaneously in mice and the compound administered intravenously at a dose of 8.78 mg/kg on days 1-5.; assay type: functional, Homo sapiens; settings: route intravenous
Homo sapiens [11] = assay: Ratio of ILS tested compound/quinocarcin against human mammary carcinoma MX-1 cell line implanted subcutaneously in mice and the compound administered intravenously at a dose of 4.41 mg/kg on days 1-5.c means number of cured mice.; assay type: functional; settings: route intravenous
Homo sapiens [12] = assay: Ratio of ILS tested compound/quinocarcin against human mammary carcinoma MX-1 cell line implanted subcutaneously in mice and the compound administered intravenously at a dose of 5.59 mg/kg on days 1-5.c means number of cured mice.; assay type: functional; settings: route intravenous
[13] = Antitumor activity in vivo in CD2F1 mice measured in terms of percent increase in lifespan calculated at a dose of 5-10 mg/kg intraperitoneally on days 1-5.; assay type: functional, Mus musculus; in short: as §2
Co-3 = assay: Ratio of ILS tested compound/quinocarcin against Co-3 tumor cell line implanted subcutaneously in mice and the compound administered intravenously at a dose of 13.8 mg/kg on days 1-5.; assay type: functional, Homo sapiens; settings: route intravenous
CCRF S-180 [14] = assay: Ratio of ILS tested compound/quinocarcin against murine sarcoma S-180 tumor cell line implanted subcutaneously in mice and the compound administered intravenously at a dose of 10 mg/kg on days 1-5.; assay type: functional, Mus musculus; settings: route intravenous
[15] = Antitumor activity in vivo in CD2F1 mice measured in terms of percent increase in lifespan calculated at a dose of 50 mg/kg intraperitoneally on days 1-5.; assay type: functional; settings: Mus musculus, ip, route intraperitoneal; in short: as §2
[16] = Antitumor activity in vivo in CD2F1 mice measured in terms of percent increase in lifespan calculated at a dose of 1.56 mg/kg intraperitoneally on days 1-5.; assay type: functional; settings: Mus musculus, ip, route intraperitoneal; in short: as §2
[17] = Antitumor activity in vivo in CD2F1 mice measured in terms of percent increase in lifespan calculated at a dose of 12.5 mg/kg intraperitoneally on days 1-5.; assay type: functional; settings: Mus musculus, ip, route intraperitoneal; in short: as §2

## CCSC1=C(OC)C(=O)C2=C(C[C@H]3[C@H]4[C@H](C(=O)O)C[C@@H](C(C#N)N3[C@H]2CO)N4C)C1=O (some centres not stated)
HeLa
  IC50: 2.42 µg/mL (≈ 5.41 µM)
[1]
  R: 0.65
[2]
  ILS at 6.25 mg/kg: 29%
[3]
  R: 0.67
[4]
  ILS at 6.25 mg/kg: 51%
CCRF S-180 [5]
  T/C: 0.47

## COC1=C(SC(C)C)C(=O)C2=C(C1=O)[C@@H]1COC3[C@@H]4C[C@@H](C(=O)O)[C@H]([C@H](C2)N31)N4C (some centres not stated)
HeLa
  IC50: 0.79 µg/mL (≈ 1.82 µM)
[1]
  R: 1
[2]
  ILS at 6.25 mg/kg: 31%
[3]
  R: 1.29
[4]
  ILS at 6.25 mg/kg: 81%

## CCSC1=C(OC)C(=O)C2=C(C1=O)[C@H](CO)N1C(C#N)[C@@H]3C[C@@H](C(=O)O)[C@H]([C@@H]1C2)N3C (some centres not stated)
[6]
  ILS at 25 mg/kg: 31%
HeLa
  IC50: 2.88 µg/mL (≈ 6.44 µM)
[1]
  R: 0.76
[3]
  R: 0.72
[4]
  ILS at 6.25 mg/kg: 59%

## CC(C)Sc1c(O)c2c(c(O)c1SC(C)C)[C@H](CO)N1C(C#N)[C@@H]3C[C@@H](C(=O)O)[C@H]([C@@H]1C2)N3C (some centres not stated)
[7]
  ILS at 12.5 mg/kg: 51%
HeLa
  IC50: < 0.03 µg/mL
[1]
  R: 1.09
[3]
  R: 1
[4]
  ILS at 6.25 mg/kg: 102%

## CCSc1c(O)c2c(c(O)c1SCC)[C@H](CO)N1C(C#N)[C@@H]3C[C@@H](C(=O)O)[C@H]([C@@H]1C2)N3C (some centres not stated)
HeLa
  IC50: < 0.03 µg/mL

## CCCSC1=C(SCCC)C(=O)C2=C(C[C@H]3[C@H]4[C@H](C(=O)O)C[C@@H](C(C#N)N3[C@H]2CO)N4C)C1=O (some centres not stated)
[6]
  ILS at 25 mg/kg: 56%
HeLa
  IC50: 0.05 µg/mL (≈ 0.0989 µM)
[1]
  R: 0.48
[3]
  R: 1.17
[4]
  ILS at 6.25 mg/kg: 42%

## CN1[C@@H]2[C@H](C(=O)O)C[C@H]1C(C#N)N1[C@@H](CO)C3=C(C[C@@H]21)C(=O)C(SC(C)(C)C)=C(SC(C)(C)C)C3=O (some centres not stated)
[6]
  ILS at 25 mg/kg: 48%
HeLa
  IC50: 0.004 µg/mL (≈ 0.00749 µM)
[1]
  R: 0.5
[3]
  R: 1.26
[8]
  ILS at 3.13 mg/kg: 46%

## COc1cccc2c1[C@@H]1COC3[C@@H]4C[C@@H](C(=O)O)[C@H]([C@H](C2)N31)N4C (some centres not stated)
LC-06 cell line
  T/C: 0.23
[7]
  ILS at 12.5 mg/kg: 48%
St-4 [9]
  T/C: 0.42
HeLa
  IC50: 0.11 µg/mL (≈ 0.333 µM)
St-4 [10]
  T/C: 0.55
[1]
  R: 1
Homo sapiens [11]
  T/C: 0
[3]
  R: 1
Homo sapiens [12]
  T/C: 0.01
[13]
  ILS: 120%
Co-3
  T/C: 0.22
CCRF S-180 [14]
  T/C: 0.74

## CN1[C@@H]2[C@H](C(=O)O)C[C@H]1C(C#N)N1[C@@H](CO)c3c(O)c(SCCO)c(SCCO)c(O)c3C[C@@H]21 (some centres not stated)
HeLa
  IC50: 3.24 µg/mL (≈ 6.33 µM)
[1]
  R: 0.39
[2]
  ILS at 6.25 mg/kg: 18%
[3]
  R: 0.44
[4]
  ILS at 6.25 mg/kg: 41%

## CN1[C@@H]2[C@H](C(=O)O)C[C@H]1C(C#N)N1[C@@H](CO)c3c(O)ccc(O)c3C[C@@H]21 (some centres not stated)
[7]
  ILS at 12.5 mg/kg: 23%
HeLa
  IC50: 6.1 µg/mL (≈ 17 µM)
[4]
  ILS at 6.25 mg/kg: 23%

## CN1[C@@H]2[C@H](C(=O)O)C[C@H]1C(C#N)N1[C@@H](CO)C3=C(C[C@@H]21)C(=O)C(SCCO)=C(SCCO)C3=O (some centres not stated)
[7]
  ILS at 12.5 mg/kg: 26%
HeLa
  IC50: 2.47 µg/mL (≈ 4.85 µM)
[3]
  R: 0.62
[4]
  ILS at 6.25 mg/kg: 20%

## CCCSC1=C(SCCC)C(=O)C2=C(C[C@H]3[C@H]4[C@H](C(=O)O)C[C@@H](C5OC[C@@H]2N53)N4C)C1=O (some centres not stated)
[7]
  ILS at 12.5 mg/kg: 58%
HeLa
  IC50: 0.03 µg/mL (≈ 0.0627 µM)
[1]
  R: 0.98
[3]
  R: 1.21
[4]
  ILS at 6.25 mg/kg: 86%

## CSc1c(O)c2c(c(O)c1SC)[C@@H]1COC3[C@@H]4C[C@@H](C(=O)O)[C@H]([C@H](C2)N31)N4C (some centres not stated)
[7]
  ILS at 12.5 mg/kg: 65%
HeLa
  IC50: 0.13 µg/mL (≈ 0.306 µM)
[1]
  R: 0.57
[3]
  R: 1.51
[4]
  ILS at 6.25 mg/kg: 59%

## CCOC(=O)CSC1=C(SCC(=O)OCC)C(=O)C2=C(C[C@H]3[C@H]4[C@H](C(=O)O)C[C@@H](C(C#N)N3[C@H]2CO)N4C)C1=O (some centres not stated)
HeLa
  IC50: 9.96 µg/mL (≈ 16.8 µM)
[15]
  ILS at 50 mg/kg: 30%

## CCSC1=C(SCC)C(=O)C2=C(C[C@H]3[C@H]4[C@H](C(=O)O)C[C@@H](C5OC[C@@H]2N53)N4C)C1=O (some centres not stated)
HeLa
  IC50: 0.08 µg/mL (≈ 0.178 µM)
[1]
  R: 0.93
[2]
  ILS at 6.25 mg/kg: 64%
[3]
  R: 1.33
[8]
  ILS at 3.13 mg/kg: 82%

## CCSc1c(O)c2c(c(O)c1OC)[C@H](CO)N1C(C#N)[C@@H]3C[C@@H](C(=O)O)[C@H]([C@@H]1C2)N3C (some centres not stated)
[7]
  ILS at 12.5 mg/kg: 28%
HeLa
  IC50: 1.18 µg/mL (≈ 2.62 µM)
[1]
  R: 0.79
[3]
  R: 0.65
[4]
  ILS at 6.25 mg/kg: 58%

## COC1=C(SC(C)C)C(=O)C2=C(C[C@H]3[C@H]4[C@H](C(=O)O)C[C@@H](C5OC[C@@H]2N53)N4C)C1=O (some centres not stated)
HeLa
  IC50: 2.37 µg/mL (≈ 5.45 µM)
[16]
  ILS at 1.56 mg/kg: 51%
[1]
  R: 0.63
[2]
  ILS at 6.25 mg/kg: 30%
[3]
  R: 1.25

## CCSC1=C(SCC)C(=O)C2=C(C[C@H]3[C@H]4[C@H](C(=O)O)C[C@@H](C(C#N)N3[C@H]2CO)N4C)C1=O (some centres not stated)
[7]
  ILS at 12.5 mg/kg: 50%
HeLa
  IC50: 0.11 µg/mL (≈ 0.23 µM)
[1]
  R: 0.42
[3]
  R: 1.16
[4]
  ILS at 6.25 mg/kg: 51%

## COC1=C(SC(C)C)C(=O)C2=C(C[C@H]3[C@H]4[C@H](C(=O)O)C[C@@H](C(C#N)N3[C@H]2CO)N4C)C1=O (some centres not stated)
[7]
  ILS at 12.5 mg/kg: 17%
HeLa
  IC50: 0.56 µg/mL (≈ 1.21 µM)
[17]
  ILS at 12.5 mg/kg: 75%
[1]
  R: 1

## COC1=C(SC(C)C)C(=O)C2=C(C1=O)[C@H](CO)N1C(C#N)[C@@H]3C[C@@H](C(=O)O)[C@H]([C@@H]1C2)N3C (some centres not stated)
[7]
  ILS at 12.5 mg/kg: 21%
HeLa
  IC50: 1.12 µg/mL (≈ 2.43 µM)
[17]
  ILS at 12.5 mg/kg: 51%
[1]
  R: 0.68
[3]
  R: 0.58
